Measurements reported in ChEMBL document CHEMBL3414455, “Boronic species as promising inhibitors of the Staphylococcus aureus NorA efflux pump: study of 6-substituted pyridine-3-boronic acid derivatives” (Eur J Med Chem, 2015).
Converted amounts (≈) assume the structure as drawn.

Experiments:
Staphylococcus aureus [1] = experiment: Antibacterial activity against fluoroquinolone-resistant Staphylococcus aureus 1199B overexpressing NorA after 24 hrs by two fold microdilution method; assay type: functional
[2] = target: T1, Quinolone resistance protein NorA (Staphylococcus aureus) (UniProt P0A0J7); experiment: Inhibition of NorA in fluoroquinolone-resistant Staphylococcus aureus 1199B assessed as minimum modulatory concentration require to potentiate 2 ug/ml ciprofloxacin-induced antibacterial activity
T1 sequence (whole entry): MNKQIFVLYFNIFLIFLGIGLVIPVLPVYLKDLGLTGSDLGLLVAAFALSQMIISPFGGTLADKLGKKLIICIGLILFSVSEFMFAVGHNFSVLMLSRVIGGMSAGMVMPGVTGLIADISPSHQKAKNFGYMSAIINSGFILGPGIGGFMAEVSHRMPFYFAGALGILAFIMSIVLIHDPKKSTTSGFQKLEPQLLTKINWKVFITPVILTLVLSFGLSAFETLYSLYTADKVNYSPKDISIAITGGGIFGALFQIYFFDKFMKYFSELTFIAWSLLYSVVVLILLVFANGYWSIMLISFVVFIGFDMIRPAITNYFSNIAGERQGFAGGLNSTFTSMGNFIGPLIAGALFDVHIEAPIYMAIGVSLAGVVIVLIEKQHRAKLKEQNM

[3] = target: T1, Quinolone resistance protein NorA (Staphylococcus aureus); experiment: Inhibition of NorA in fluoroquinolone-resistant Staphylococcus aureus 1199B assessed as minimum modulatory concentration require to potentiate 4 ug/ml ciprofloxacin-induced antibacterial activity
[4] = Cytotoxicity against human KB cells assessed as growth inhibition at 10^-6 M after 72 hrs by MTS assay relative to control; assay type: cell-based; conditions: read-out: GI
[5] = Cytotoxicity against human KB cells assessed as growth inhibition at 10 uM after 72 hrs by MTS assay relative to control; assay type: cell-based; conditions: read-out: GI
Summary of the method: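 KB cells were grown in D-MEM with 10% FCS at 37°C under 5% CO2. Compounds in DMSO (1% final) were added 24 h after plating, and cells were exposed for 72 h. MTS was then added for 3 h and absorbance read at 490 nm. Inhibition = (1 − OD treated/OD DMSO control) × 100, in triplicate. Docetaxel 0.15 nM served as positive control.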

[6] = target: T1, Quinolone resistance protein NorA (Staphylococcus aureus); experiment: Inhibition of NorA in fluoroquinolone-resistant Staphylococcus aureus 1199B assessed as minimum modulatory concentration require to potentiate 16 ug/ml norfloxacin-induced antibacterial activity
Staphylococcus aureus [7] = experiment: Antibacterial activity against methicillin-susceptible […] Staphylococcus aureus ATCC 25923 after 24 hrs by two fold microdilution method; assay type: functional; conditions: ATCC 25923, 24 h
Summary of the method: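 Broth microdilution in Mueller-Hinton broth, about 10^6 CFU/mL per well, inoculum from an 18 h culture at 37°C. Compounds were dissolved in DMSO and tested in twofold serial dilutions, top 128 mg/L, or the highest fully soluble level (at least 16 mg/L). MIC is the lowest concentration giving complete growth inhibition after 24 h at 37°C, read at 620 nm and visually, in duplicate.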

[8] = target: T1, Quinolone resistance protein NorA (Staphylococcus aureus); experiment: Inhibition of NorA in fluoroquinolone-resistant Staphylococcus aureus 1199B assessed as minimum modulatory concentration require to potentiate 2 ug/ml ciprofloxacin-induced antibacterial activity at MMC relative to control
Staphylococcus aureus [9] = experiment: microbe, parasite or virus in culture; conditions: 1199B, 24 h
[10] = target: T1, Quinolone resistance protein NorA (Staphylococcus aureus); experiment: Inhibition of NorA in fluoroquinolone-resistant Staphylococcus aureus 1199B assessed as increase in ethidium bromide uptake at 20 ug/ml after 20 mins by fluorimetry relative to control
Summary of the method: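 Mid-log cells (overnight culture diluted 20-fold, 3.5 h, 37°C, 130 rpm) resuspended in Mueller-Hinton broth containing 10 mg/L EtBr, 37°C; compound added at 10 min (final 20 mg/L), fluorescence (ex 530/em 600 nm) followed 20 more min; rise over pre-addition baseline; reserpine 5 and 20 µg/mL positive, 1.6% DMSO negative; two or three experiments.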

[11] = target: ATP-dependent translocase ABCB1 (Homo sapiens, UniProt P08183); experiment: Inhibition of MDR1 in human NCI-ADR-RES cells assessed as increase in rhodamine-123 uptake at 1 to 100 uM after 1 hr by fluorescence assay; assay type: cell-based
Summary of the method: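 NCI/ADR-RES cells (P-gp overexpressing) were seeded at 60,000/well in RPMI. After 24 h they were washed with PBS and given compound (100, 10, 1 µM) plus 12.5 µM rhodamine 123 in FCS-free medium for 1 h at 37°C, 5% CO2. Cells were then washed, lysed in 20 mM Tris pH 7.7 with 0.2% SDS, and fluorescence read at 507/528 nm.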

SMILES	MIC (Staphylococcus aureus [1])	MMC [2]	MMC [3]	inhibition at 72 h, 1 µM [4]	inhibition at 72 h, 10 µM [5]	MMC [6]	MIC (Staphylococcus aureus [7])	fold change (FC) [8]	MIC (Staphylococcus aureus [9])	inhibition [10]	inhibition (INH) [11]
OB(O)c1ccc(OCCCCCc2ccccc2)nc1	16 µg/mL (≈ 56.1 µM)	14 µM	2 µg/mL	6%	60%	–	–	–	–	–	–
OB(O)c1ccc(OCCc2ccccc2)nc1	> 128 µg/mL	65.8 µM	1 µg/mL	–	28%	16 µg/mL	> 128 µg/mL	–	–	–	–
OB(O)c1cncc(OCc2ccccc2)c1	> 128 µg/mL	> 128 µg/mL	8 µg/mL	–	0%	–	> 128 µg/mL	–	–	–	–
CCCCCCCOc1ccc(B(O)O)cn1	> 16 µg/mL	33.7 µM	0.5 µg/mL	–	73%	8 µg/mL	> 16 µg/mL	–	–	–	–
OB(O)c1ccc(OCc2ccc3c(c2)OCO3)nc1	> 128 µg/mL	–	64 µg/mL	–	0%	–	> 128 µg/mL	–	–	–	–
OB(O)c1ccc(Oc2ccc(Cl)cc2Cl)nc1	128 µg/mL (≈ 451 µM)	56.4 µM	1 µg/mL	–	1%	32 µg/mL	–	–	–	–	–
OB(O)c1ccc(NCc2ccccc2)nc1	> 128 µg/mL	561 µM	32 µg/mL	–	0%	–	> 128 µg/mL	–	–	–	–
COC(=O)[C@H]1[C@H]2C[C@@H]3c4[nH]c5cc(OC)ccc5c4CCN3C[C@H]2C[C@@H](OC(=O)c2cc(OC)c(OC)c(OC)c2)[C@@H]1OC	–	6.57 µM	–	–	–	–	–	–	–	–	–
CCCCCOc1ccc(B(O)O)cn1	> 128 µg/mL	306 µM	2 µg/mL	–	16%	64 µg/mL	> 128 µg/mL	–	–	–	–
CCn1cc(C(=O)O)c(=O)c2cc(F)c(N3CCNCC3)cc21 [NORFLOXACIN]	64 µg/mL (≈ 200 µM)	–	–	–	–	–	–	–	–	–	–
OB(O)c1ccc(OCCCCCCc2ccccc2)nc1	> 16 µg/mL	13.4 µM	0.5 µg/mL	–	46%	–	> 16 µg/mL	–	–	–	–
CCCCOc1ccc(B(O)O)cn1	> 128 µg/mL	328 µM	2 µg/mL	–	1%	64 µg/mL	> 128 µg/mL	–	–	–	–
OB(O)c1ccc(SCc2ccccc2)nc1	64 µg/mL (≈ 261 µM)	65.3 µM	0.5 µg/mL	–	8%	16 µg/mL	64 µg/mL (≈ 261 µM)	–	–	–	–
OB(O)c1ccc(OCc2ccccc2)nc1	> 128 µg/mL	69.8 µM	1 µg/mL	–	–	32 µg/mL	> 128 µg/mL	4	–	–	–
OB(O)c1ccc(Oc2ccccc2)nc1	> 128 µg/mL	298 µM	2 µg/mL	–	14%	128 µg/mL	> 128 µg/mL	–	–	–	–
O=C(O)c1cn(C2CC2)c2cc(N3CCNCC3)c(F)cc2c1=O [CIPROFLOXACIN]	8 µg/mL (≈ 24.1 µM)	–	–	–	–	–	–	–	0.5 µg/mL (≈ 1.51 µM)	–	–
OB(O)c1ccc(OCc2ccc(Cl)cc2)nc1	128 µg/mL (≈ 486 µM)	121 µM	1 µg/mL	–	33%	16 µg/mL	≥ 128 µg/mL	–	–	–	–
OB(O)c1ccc(OCCCCCCCc2ccccc2)nc1	> 16 µg/mL	12.8 µM	0.5 µg/mL	–	62%	–	> 16 µg/mL	–	–	–	–
OB(O)c1ccc(OCc2ccc(F)cc2)nc1	> 128 µg/mL	130 µM	2 µg/mL	–	8%	64 µg/mL	> 128 µg/mL	–	–	–	–
CC1(C)S[C@@H]2[C@H](NC(=O)[C@H](N)c3ccccc3)C(=O)N2[C@H]1C(=O)O [AMPICILLIN]	–	–	–	–	–	–	0.25 µg/mL (≈ 0.715 µM)	–	–	–	–
CCCOc1ccc(B(O)O)cn1	> 128 µg/mL	> 128 µg/mL	4 µg/mL	–	0%	> 128 µg/mL	> 128 µg/mL	–	–	–	–
OB(O)c1ccc(OCCCc2ccccc2)nc1	> 128 µg/mL	15.6 µM	0.5 µg/mL	9%	83%	8 µg/mL	> 128 µg/mL	4	–	43%	Not Active
CCCCCCCCCCCCOc1ccc(B(O)O)cn1	> 16 µg/mL	> 16 µg/mL	> 16 µg/mL	–	13%	–	> 16 µg/mL	–	–	–	–
OB(O)c1ccc(OCc2ccc(Cl)c(Cl)c2)nc1	16 µg/mL (≈ 53.7 µM)	3.35 µM	0.125 µg/mL	0%	44%	–	–	–	–	–	–
OB(O)c1ccc(OCCCCc2ccccc2)nc1	32 µg/mL (≈ 118 µM)	14.8 µM	0.25 µg/mL	–	13%	8 µg/mL	64 µg/mL (≈ 236 µM)	4	–	42%	Not Active
CCCCCCOc1ccc(B(O)O)cn1	> 128 µg/mL	71.7 µM	2 µg/mL	–	46%	16 µg/mL	–	–	–	–	–
Cc1cc(B(O)O)cnc1OCc1ccccc1	> 128 µg/mL	65.8 µM	4 µg/mL	–	15%	8 µg/mL	–	–	–	–	–
COc1cc(COc2ccc(B(O)O)cn2)cc(OC)c1OC	> 128 µg/mL	–	8 µg/mL	–	3%	–	> 128 µg/mL	–	–	–	–
